Reference: ChEMBL document CHEMBL1782042, “Efficient microwave-assisted synthesis and antitumor activity of novel 4,4'-methylenebis[2-(3-aryl-4,5-dihydro-1H-pyrazol-5-yl)phenols]” (Eur J Med Chem, 2011)

Columns and labels:
SR [1] = experiment: Cytotoxicity against human SR cells; format: cell-based
Procedure, shortened: (§1)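 NCI 60 human tumour cell line screen; five concentration levels (100, 10, 1.0, 0.1 and 0.01 μM), 48 h continuous drug exposure. Cell growth estimated by sulforhodamine B (SRB) protein staining. GI50 taken as the drug concentration giving a 50% reduction in net protein increase relative to control cells over the incubation.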

RXF 393 [2] = experiment: Cytotoxicity against human RXF393 cells; format: cell-based
Procedure, shortened: (§2)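 NCI 60 human tumour cell line screen, second stage at five concentrations (100, 10, 1.0, 0.1 and 0.01 μM). Continuous drug exposure for 48 h, with cell growth estimated by sulforhodamine B protein staining. GI50 is the drug concentration giving a 50% reduction in net protein increase relative to control cells over the incubation.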

SF-539 = experiment: Anticancer activity against human SF539 cells after 48 hrs by sulforhodamine B assay; format: functional; conditions: SF-539, 48 h
Procedure, shortened: (§3)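 NCI 60-cell-line in vitro screen, second stage: five concentration levels (100, 10, 1.0, 0.1 and 0.01 μM) with 48 h continuous drug exposure. Cell growth was estimated by sulforhodamine B protein staining. GI50 is the drug concentration that gives a 50% reduction in net protein increase relative to control cells over the incubation.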

HOP-92 = experiment: Cytotoxicity against human HOP92 cells; format: cell-based; procedure, shortened: as §2
EKVX = experiment: Cytotoxicity against human EKVX cells; format: cell-based; procedure, shortened: as §2
T47D [3] = experiment: Cytotoxicity against human T47D cells; format: cell-based; procedure, shortened: as §1
DU-145 = experiment: Cytotoxicity against human DU145 cells; format: cell-based; procedure, shortened: as §2
786-0 = experiment: Anticancer activity against human 786-0 cells after 48 hrs by sulforhodamine B assay; format: functional; conditions: 786-0, 48 h; procedure, shortened: as §3
HL-60(TB) = experiment: Cytotoxicity against human HL-60(TB) cells; format: cell-based; procedure, shortened: as §2
HCT-15 = experiment: Cytotoxicity against human HCT15 cells; format: cell-based; procedure, shortened: as §2
SN12C = experiment: Cytotoxicity against human SN12C cells; format: cell-based; procedure, shortened: as §1
COLO 205 = experiment: Cytotoxicity against human COLO205 cells; format: cell-based; procedure, shortened: as §2
UACC-62 [4] = experiment: Cytotoxicity against human UACC62 cells; format: cell-based; procedure, shortened: as §1
M14 [5] = experiment: Anticancer activity against human M14 cells after 48 hrs by sulforhodamine B assay; format: functional; conditions: M14, 48 h; procedure, shortened: as §3
IGROV-1 = experiment: Cytotoxicity against human IGROV1 cells; format: cell-based; procedure, shortened: as §2
KM12 = experiment: Anticancer activity against human KM12 cells after 48 hrs by sulforhodamine B assay; format: functional; conditions: KM12, 48 h; procedure, shortened: as §3
MCF7 [6] = experiment: Anticancer activity against human MCF7 cells after 48 hrs by sulforhodamine B assay; format: functional; conditions: MCF7, 48 h; procedure, shortened: as §3
CCRF-CEM = experiment: Anticancer activity against human CCRF-CEM cells after 48 hrs by sulforhodamine B assay; format: functional; procedure, shortened: as §3
MDA-MB-435 = experiment: Cytotoxicity against human MDA-MB-435 cells; format: cell-based; procedure, shortened: as §2
BT-549 [7] = experiment: Cytotoxicity against human BT549 cells; format: cell-based; procedure, shortened: as §2
TK-10 [8] = experiment: Anticancer activity against human TK10 cells after 48 hrs by sulforhodamine B assay; format: functional; conditions: TK-10, 48 h
Procedure, shortened: (§4)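 NCI 60-cell-line screen, second stage. Five concentration levels (100, 10, 1.0, 0.1 and 0.01 μM), 48 h continuous drug exposure. Cell growth was estimated by sulforhodamine B protein staining. GI50 is the concentration giving a 50% reduction in net protein increase relative to control cells over the drug incubation. Compounds entered this stage after an earlier single-dose screen.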

RPMI-8226 = experiment: Anticancer activity against human RPMI8226 cells after 48 hrs by sulforhodamine B assay; format: functional; conditions: RPMI-8226, 48 h; procedure, shortened: as §3
HOP-62 [9] = experiment: Cytotoxicity against human HOP62 cells; format: cell-based; procedure, shortened: as §2
NCI/ADR-RES = experiment: Cytotoxicity against human NCI/ADR-RES cells; format: cell-based; procedure, shortened: as §2
MDA-MB-468 [10] = experiment: Anticancer activity against human MDA-MB-468 cells after 48 hrs by sulforhodamine B assay; format: functional; conditions: MDA-MB-468, 48 h; procedure, shortened: as §3
UACC-62 [11] = experiment: Anticancer activity against human UACC62 cells after 48 hrs by sulforhodamine B assay; format: functional; conditions: UACC-62, 48 h; procedure, shortened: as §4
HCC 2998 = experiment: Anticancer activity against human HCC2998 cells after 48 hrs by sulforhodamine B assay; format: functional; conditions: HCC 2998, 48 h; procedure, shortened: as §3
UO-31 [12] = experiment: Cytotoxicity against human UO31 cells; format: cell-based; procedure, shortened: as §1
M14 [13] = experiment: Cytotoxicity against human M14 cells; format: cell-based; procedure, shortened: as §2
T47D [14] = experiment: Anticancer activity against human T47D cells after 48 hrs by sulforhodamine B assay; format: functional; procedure, shortened: as §4
RXF 393 [15] = experiment: Anticancer activity against human RXF393 cells after 48 hrs by sulforhodamine B assay; format: functional; conditions: RXF 393, 48 h; procedure, shortened: as §3
SK-MEL-28 = experiment: Anticancer activity against human SK-MEL-28 cells after 48 hrs by sulforhodamine B assay; format: functional; conditions: SK-MEL-28, 48 h; procedure, shortened: as §3
CAKI-1 = experiment: Cytotoxicity against human Caki1 cells; format: cell-based; procedure, shortened: as §2
SR [16] = experiment: Anticancer activity against human SR cells after 48 hrs by sulforhodamine B assay; format: functional; procedure, shortened: as §4
UO-31 [17] = experiment: Anticancer activity against human UO31 cells after 48 hrs by sulforhodamine B assay; format: functional; conditions: UO-31, 48 h; procedure, shortened: as §4
HCT-116 [18] = experiment: Anticancer activity against human HCT116 cells after 48 hrs by sulforhodamine B assay; format: functional; conditions: HCT-116, 48 h; procedure, shortened: as §3
SW-620 = experiment: Cytotoxicity against human SW620 cells; format: cell-based; procedure, shortened: as §1
LOX IMVI = experiment: Anticancer activity against human LOXIMVI cells after 48 hrs by sulforhodamine B assay; format: functional; procedure, shortened: as §3
K562 = experiment: Anticancer activity against human K562 cells after 48 hrs by sulforhodamine B assay; format: functional; conditions: K562, 48 h; procedure, shortened: as §3
NCI-H522 = experiment: Anticancer activity against human NCI-H522 cells after 48 hrs by sulforhodamine B assay; format: functional; conditions: NCI-H522, 48 h; procedure, shortened: as §3
SNB-75 = experiment: Cytotoxicity against human SNB75 cells; format: cell-based; procedure, shortened: as §1
HOP-62 [19] = experiment: Anticancer activity against human HOP62 cells after 48 hrs by sulforhodamine B assay; format: functional; conditions: HOP-62, 48 h; procedure, shortened: as §3
TK-10 [20] = experiment: Cytotoxicity against human TK10 cells; format: cell-based; procedure, shortened: as §1
SK-MEL-2 = experiment: Cytotoxicity against human SK-MEL-2 cells; format: cell-based; procedure, shortened: as §2
SK-MEL-5 = experiment: Anticancer activity against human SK-MEL-5 cells after 48 hrs by sulforhodamine B assay; format: functional; conditions: SK-MEL-5, 48 h; procedure, shortened: as §3
BT-549 [21] = experiment: Anticancer activity against human BT549 cells after 48 hrs by sulforhodamine B assay; format: functional; conditions: BT-549, 48 h; procedure, shortened: as §3
HCT-116 [22] = experiment: Cytotoxicity against human HCT116 cells; format: cell-based; procedure, shortened: as §2
OVCAR-4 [23] = experiment: Cytotoxicity against human OVCAR4 cells; format: cell-based; procedure, shortened: as §2
OVCAR-4 [24] = experiment: Anticancer activity against human OVCAR4 cells after 48 hrs by sulforhodamine B assay; format: functional; conditions: OVCAR-4, 48 h; procedure, shortened: as §3
MCF7 [25] = experiment: Cytotoxicity against human MCF7 cells; format: cell-based; procedure, shortened: as §2
NCI-H322M [26] = experiment: Cytotoxicity against human NCI-H322M cells; format: cell-based; procedure, shortened: as §2
OVCAR-8 = experiment: Cytotoxicity against human OVCAR8 cells; format: cell-based; procedure, shortened: as §2
MDA-MB-468 [27] = experiment: Cytotoxicity against human MDA-MB-468 cells; format: cell-based; procedure, shortened: as §2
MDA-MB-231 = experiment: Cytotoxicity against human MDA-MB-231 cells; format: cell-based; procedure, shortened: as §2
NCI-H322M [28] = experiment: Anticancer activity against human NCI-H322M cells after 48 hrs by sulforhodamine B assay; format: functional; procedure, shortened: as §3
U-251 = experiment: Cytotoxicity against human U251 cells; format: cell-based; procedure, shortened: as §1

Compound Oc1ccc(Cc2ccc(O)c(C3CC(c4ccc(Cl)cc4)=NN3)c2)cc1C1CC(c2ccc(Cl)cc2)=NN1 (stereo unspecified) has an LC50 (SR [1]) greater than 100 µM, an LC50 (RXF 393 [2]) greater than 100 µM and a GI50 (SF-539) of 5.82 µM. It also gave an LC50 (HOP-92) greater than 100 µM, an LC50 (EKVX) greater than 100 µM and an LC50 (T47D [3]) greater than 100 µM. The LC50 (DU-145) was greater than 100 µM, the GI50 (786-0) was 3.81 µM and the LC50 (HL-60(TB)) was greater than 100 µM. The LC50 (HCT-15) was greater than 100 µM, the LC50 (SN12C) was greater than 100 µM and the LC50 (COLO 205) was greater than 100 µM. It also gave an LC50 (UACC-62 [4]) of 43.6 µM, a GI50 (M14 [5]) of 4.45 µM and an LC50 (IGROV-1) greater than 100 µM. For the same compound, the GI50 (KM12) was 3.09 µM, the GI50 (MCF7 [6]) was 3.04 µM and the GI50 (CCRF-CEM) was 1.94 µM. For the same compound, the LC50 (MDA-MB-435) was greater than 100 µM, the LC50 (BT-549 [7]) was greater than 100 µM and the GI50 (TK-10 [8]) was 5.34 µM. The GI50 (RPMI-8226) was 5.09 µM, the LC50 (HOP-62 [9]) was greater than 100 µM and the LC50 (NCI/ADR-RES) was greater than 100 µM. For the same compound, the GI50 (MDA-MB-468 [10]) was 3.5 µM, the GI50 (UACC-62 [11]) was 3.16 µM and the GI50 (HCC 2998) was 4.88 µM. The LC50 (UO-31 [12]) was greater than 100 µM, the LC50 (M14 [13]) was greater than 100 µM and the GI50 (T47D [14]) was 3.79 µM. The GI50 (RXF 393 [15]) was 3.99 µM, the GI50 (SK-MEL-28) was 9.84 µM and the LC50 (CAKI-1) was greater than 100 µM. It also gave a GI50 (SR [16]) of 1.83 µM, a GI50 (UO-31 [17]) of 3.04 µM and a GI50 (HCT-116 [18]) of 1.85 µM. For the same compound, the LC50 (SW-620) was greater than 100 µM, the GI50 (LOX IMVI) was 1.82 µM and the GI50 (K562) was 1.75 µM. The GI50 (NCI-H522) was 2.95 µM, the LC50 (SNB-75) was greater than 100 µM and the GI50 (HOP-62 [19]) was 4.16 µM. For the same compound, the LC50 (TK-10 [20]) was greater than 100 µM, the LC50 (SK-MEL-2) was 85.5 µM and the GI50 (SK-MEL-5) was 3.36 µM. It also gave a GI50 (BT-549 [21]) of 4.78 µM, an LC50 (HCT-116 [22]) greater than 100 µM and an LC50 (OVCAR-4 [23]) greater than 100 µM. The GI50 (OVCAR-4 [24]) was 3.54 µM, the LC50 (MCF7 [25]) was greater than 100 µM and the LC50 (NCI-H322M [26]) was greater than 100 µM. For the same compound, the LC50 (OVCAR-8) was greater than 100 µM, the LC50 (MDA-MB-468 [27]) was greater than 100 µM and the LC50 (MDA-MB-231) was greater than 100 µM. The GI50 (NCI-H322M [28]) was 4.17 µM and the LC50 (U-251) was greater than 100 µM.
